# From PubChem BioAssay
# GASC-1 inh = inhibitors of human GASC-1 (JMJD2C) demethylase. Q9H3R0. GST-JMJD2C(1-420) H3K9me3 demethylation, DELFIA europium. inhibition, % at 2.35 µM. actives 0.069% (n = 330,000). AID 2099;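 active means more than half of a compound's replicate wells show inhibition beyond 50%, single wells judged on their own value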;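 further: signal counts dimethyl H3K9 product captured on neutravidin plate; 0% = median of DMSO wells and 100% = 0.3 times that DMSO median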
# VLA-4 inh = inhibition in a human VLA-4 binding assay | inhibition, % (about 7 µM as worked out from the volumes in the protocol) | actives 0.2% (n = 330,000) | P13612 | AID 2557 | VLA-4 expressing cells, ligand binding flow cytometry; in the data active means inhibition above about 50%
# Lipid droplet = modulators of hepatic lipid droplet formation; AML12 mouse hepatocytes, oleate lipid droplets, BODIPY imaging; inhibition, % at 6.5 µM; actives 0.4% (n = 240,000); AID 1656;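 active means lipid droplet intensity inhibited by at least 50%, with more than 500 cells counted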
#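 System: AML12 hepatocytes (mouse). Probe or stimulus: oleic acid at 100 µM to induce lipid droplet formation. Times: overnight treatment with compound plus oleate. Detection: Image-based BODIPY and DAPI two-channel analysis. Evaluation: percent inhibition of filter-corrected integrated lipid droplet intensity per well.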
# GRK2 inh = human GRK2 inhibition via aptamer displacement | P25098 | bead flow cytometry, FAM-aptamer displacement from GRK2 | inhibition of aptamer binding, % at 10 µM | actives 0.59% (n = 330,000) | AID 488847;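 active means inhibition of aptamer binding above 40%, roughly 3 SD of noise, on plates passing a quality check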;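 further: median bead fluorescence of bound FAM aptamer so fluorescent compounds give negative values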
# proCasp7 act = activates human procaspase-7, counter-screen for procaspase-3 activators. actives 0.093% (n = 330,000). activation, % at 8.5 µM. P55210. recombinant procaspase-7, Ac-DEVD-pNA absorbance 405 nm; D23A/D198A/D206A triple mutant, cannot self-cleave; scale: DMSO 0, 5 µM enzyme 100;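 active means percent activation above the screen-wide mean plus 3 SD, cut at about 25% in these data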
# Target sequence (P55210 whole entry D23A/D198A/D206A): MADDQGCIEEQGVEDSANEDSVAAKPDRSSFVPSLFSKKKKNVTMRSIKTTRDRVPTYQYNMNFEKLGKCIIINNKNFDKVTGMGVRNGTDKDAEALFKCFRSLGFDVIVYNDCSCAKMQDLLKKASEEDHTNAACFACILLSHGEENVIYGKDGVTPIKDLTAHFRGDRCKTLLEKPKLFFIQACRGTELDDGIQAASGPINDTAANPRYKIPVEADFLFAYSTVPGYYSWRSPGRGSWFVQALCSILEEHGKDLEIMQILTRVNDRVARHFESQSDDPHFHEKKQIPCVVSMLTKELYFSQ
#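 System: Procaspase-7 triple mutant (PC-7 D3A); measure: % activation from two-timepoint absorbance difference, scaled to controls; times: 1 h compound preincubation, 2 h substrate cleavage, 25 °C; also added: Ac-DEVD-pNA substrate, 400 µM as added; measured by: Epi-absorbance of released pNA at 405 nm, two timepoints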
# proCasp3 act = procaspase-3 (human) activation. P42574. recombinant procaspase-3 D3A, Ac-DEVD-pNA absorbance 405 nm. activation, % at 8.5 µM. actives 0.11% (n = 330,000). AID 463141;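 active means activation above the mean of all tested compounds plus 3 SD, cut at about 21% in these data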;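 further: 0% = DMSO alone and 100% = DMSO wells spiked with extra 5 µM PC-3 D3A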
#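 Assay system: Autoprocessing-dead procaspase-3 D3A mutant enzyme; also added: Ac-DEVD-pNA; doses: one concentration, 8.5 µM nominal, 0.8% DMSO; times: 1 h compound preincubation, 2 h substrate hydrolysis at 25 °C; technique: 405 nm absorbance of p-nitroaniline, reads at 0 and 120 min; measure: % activation between DMSO and enzyme-spiked controls; repeats: single replicate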
# GRK2 CP1 = human GRK2 inhibition confirmation, cherry pick 1. shares compounds with GRK2 inh. bead-bound GRK2, FAM-aptamer displacement, flow cytometry. aptamer displacement, % at 10 µM. actives 4% (n = 2,000). AID 504451;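 active means aptamer displacement above 40%, near three times the noise of non-fluorescent compounds, on plates passing quality checks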;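 further: negative values mostly reflect intrinsic compound fluorescence rather than true enhancement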
# Aptamer quench SP = aptamer fluorescence quenching in GRK2 counter-screen. shares compounds with GRK2 inh. Carboxyfluorescein RNA aptamer on beads, flow cytometry quenching; hits give low values. fluorescence response (% of DMSO), % at 10 µM. 2,000 tested, under 10 active;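 active means compounds that quench the bead-bound fluorescent RNA probe, cutting fluorescence to under half of the solvent control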;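 further: counterscreen run without GRK2 so only probe quenching by compound is measured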
# Numbers without * were called inactive; nt = no result shown. Compounds with a hit are over-represented: about 1.3% of the library has one in this group of screens.
SMILES,GASC-1 inh,VLA-4 inh,Lipid droplet,GRK2 inh,proCasp7 act,proCasp3 act,GRK2 CP1,Aptamer quench SP
CC(C(=O)N1CCOCCOCCOCC1)N1C(=O)c2ccccc2C1=O (stereo unspecified),-12.2,2.4,1.0,86.0*,9.7,1.2,-1.1,98.1
Cc1c(Cl)cccc1NS(=O)(=O)c1cn(C)c(=O)n(C)c1=O,157.2,25.5,-8.0,59.0*,9.2,0.7,-1.5,101.8
CSc1ccc(S(=O)(=O)NCc2ccc(C)cc2)cc1,17.5,1.7,3.1,71.0*,7.8,5.0,-0.1,101.5
Cc1ccc(C)c(NC(=O)CN(C)C(=O)Cn2c(=O)oc3ccccc32)c1,20.4,-2.9,nt,3.0,10.5,-4.3,nt,nt
Cc1ccc(Oc2nc3ccccn3c(=O)c2/C=C(\C#N)C(=O)NC2CCS(=O)(=O)C2)cc1 (stereo unspecified),7.2,-3.0,-5.6,75.0*,1.6,-3.0,1.4,92.5
CCOC(=O)O[C@]1(C(=O)OCCl)CC[C@H]2[C@@H]3CCC4=CC(=O)C=C[C@]4(C)[C@H]3[C@@H](O)C[C@@]21C,-2.4,9.3,nt,0.0,-9.7,0.8,nt,nt
O=C(C[n+]1cnn(CC(=O)c2ccc(Cl)cc2Cl)c1)c1ccc([N+](=O)[O-])cc1,2.4,-5.0,-1.8,59.0*,-6.9,-8.5,-22.9,97.0
CC(C)(C)Cc1nnc(NS(=O)(=O)c2ccc([N+](=O)[O-])cc2)s1,-8.8,-6.7,6.3,57.0*,-7.1,-6.2,-1.2,97.2
CSc1ccc(/C=C/C(=O)c2ccc(NC(C)=O)cc2)cc1,0.7,-13.1,9.1,88.0*,8.8,-6.6,-4.1,96.4
CNS(=O)(=O)c1cccc(C(=O)OCC(=O)Nc2nc(OC)cc(OC)n2)c1,-0.5,-8.3,nt,34.0,-4.1,-10.1,nt,nt
CCCN(CCC)C(=O)CC(c1ccccc1)c1ccc(C)cc1O (stereo unspecified),11.6,-4.0,-10.2,1.0,8.9,-7.5,nt,nt
Cc1ccc(S(=O)(=O)/N=C(\Nc2cc(C)on2)c2ccc(Cl)cc2)cc1,-2.1,-6.1,9.8,0.0,4.8,-5.1,nt,nt
O=C(Nc1ccc(S(=O)(=O)Nc2ncccn2)cc1)c1ccc(N2CCCC2=O)cc1,-3.3,12.7,-1.3,0.0,-2.0,-1.8,nt,nt
COc1ccc(NC(=S)c2ccncc2)cc1,7.5,3.5,-11.5,0.0,-5.2,0.4,nt,nt
COc1ccc(C(C(=O)NC2CCCCC2)N(Cc2ccco2)C(=O)c2snc(C(N)=O)c2N)cc1 (stereo unspecified),-16.9,nt,0.7,nt,nt,nt,nt,nt
Cc1cccc(C(=O)O/N=C(\N)c2ccc(Cl)cc2)c1,-9.0,10.2,nt,11.0,16.3,17.4,-1.8,99.9
COc1cc2c(c(OC)c1)C(c1ccncc1)CC(=O)N2 (stereo unspecified),1.6,34.0,14.4,3.0,-2.2,7.2,nt,nt
CC(C)NC(=O)NC(=O)COC(=O)/C=C/c1ccccc1[N+](=O)[O-],-6.5,3.7,2.5,100.0*,1.8,4.3,0.6,101.9
COC(CNC(=O)c1c[nH]c2ccc(S(=O)(=O)N(C)c3ccc(F)cc3)cc2c1=O)OC,-2.7,5.9,6.9,0.0,0.9,2.8,nt,nt
COc1cccc(-c2cc(=O)c3cc(NC(=O)c4ccccc4)ccc3[nH]2)c1,4.9,-4.2,36.8,4.0,4.6,4.0,nt,nt
O=C(CN1C(=O)NC2(CCCc3ccccc32)C1=O)c1ccccc1F (stereo unspecified),3.1,3.0,nt,7.0,2.6,5.7,nt,nt
O=C(Nc1ccc(S(=O)(=O)N2CCOCC2)cc1)C1CC(=O)N(c2ccc(F)cc2)C1 (stereo unspecified),4.2,-7.6,10.6,1.0,-0.9,-0.2,nt,nt
O=C(O)C1CCN(C(=O)CSc2nc3ccccc3c(=O)n2Cc2ccccc2)CC1,-16.1,2.7,0.7,1.0,5.9,12.1,nt,nt
